Reference: publication PMC3481835 (Clinical pharmacology and therapeutics, 2011)
Where two headings read alike, the source gives them in different places.

Experiments:
CYP3A4 [1] = details: cited from earlier work; for decrease in urinary 6β-hydroxycortisol to cortisol-ratio: range printed for the three inhibitors
CYP2B6 [2] = target: T1, CYP2B6 (Homo sapiens, UniProt P20813); details: recombinant enzyme
T1 sequence (P20813 1-491): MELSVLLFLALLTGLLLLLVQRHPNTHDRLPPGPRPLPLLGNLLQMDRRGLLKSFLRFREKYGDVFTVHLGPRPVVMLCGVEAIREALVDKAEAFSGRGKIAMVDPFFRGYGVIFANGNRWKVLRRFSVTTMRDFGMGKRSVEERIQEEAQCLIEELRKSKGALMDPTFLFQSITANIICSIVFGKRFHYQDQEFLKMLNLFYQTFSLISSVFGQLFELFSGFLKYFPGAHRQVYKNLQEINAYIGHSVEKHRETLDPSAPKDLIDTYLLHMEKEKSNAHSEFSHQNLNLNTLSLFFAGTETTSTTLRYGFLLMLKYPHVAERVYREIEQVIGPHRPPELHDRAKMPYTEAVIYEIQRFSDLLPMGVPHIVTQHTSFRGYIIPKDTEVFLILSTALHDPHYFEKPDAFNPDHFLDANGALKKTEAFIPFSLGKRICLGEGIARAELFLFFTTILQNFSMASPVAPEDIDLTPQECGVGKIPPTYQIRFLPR

CYP3A4 [3] = target: T2, CYP3A4 (Homo sapiens, UniProt P08684); details: recombinant enzyme, pH 7.4
[4] = Renal clearance of cortisol; type: in vivo, human
CYP2B6 [5] = target: T1, CYP2B6; assay: 6β-hydroxylation by recombinantly-expressed CYP2B6; details: recombinantly-expressed enzyme
CYP3A4 [6] = details: during treatment; cited from earlier work
Fraction unbound = type: in vitro ADME; details: human, pooled human liver microsomes
Method in brief: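 Pooled microsomes from three CYP3A5*3/*3 donors (equal protein each), 0.5 mg/mL, spiked with test compound at 5, 50 or 1000 nM, duplicates. Each sample split: one aliquot ultracentrifuged at 445,760 g, 140 min, 37 °C; the other held at 37 °C for the same time. Upper clear layer and uncentrifuged sample taken into ACN with deuterated internal standard; HPLC (C8, ammonium acetate/ACN gradient) with LC-MS.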

[7] = Plasma concentrations of cortisol and cortisone after itraconazole; type: in vivo, human; details: single doses 50, 200 and 400 mg po
CYP3A4 [8] = type: in vivo, human
CYP3A4 [9] = target: T2, CYP3A4; assay: in vitro; details: pH 7.4
CYP3A4 [10] = target: T2, CYP3A4; assay: in vitro; details: pH 7.4; remark: listed apart in the source
CYP3A4 [11] = details: cited from earlier work; for predicted decrease in CYP3A4 mediated clearance: predicted from I/Ki
CYP3A4 [12] = target: T2, CYP3A4; assay: Formation clearance; type: in vivo; details: 50 mg itraconazole

T2 sequence (P08684 whole entry): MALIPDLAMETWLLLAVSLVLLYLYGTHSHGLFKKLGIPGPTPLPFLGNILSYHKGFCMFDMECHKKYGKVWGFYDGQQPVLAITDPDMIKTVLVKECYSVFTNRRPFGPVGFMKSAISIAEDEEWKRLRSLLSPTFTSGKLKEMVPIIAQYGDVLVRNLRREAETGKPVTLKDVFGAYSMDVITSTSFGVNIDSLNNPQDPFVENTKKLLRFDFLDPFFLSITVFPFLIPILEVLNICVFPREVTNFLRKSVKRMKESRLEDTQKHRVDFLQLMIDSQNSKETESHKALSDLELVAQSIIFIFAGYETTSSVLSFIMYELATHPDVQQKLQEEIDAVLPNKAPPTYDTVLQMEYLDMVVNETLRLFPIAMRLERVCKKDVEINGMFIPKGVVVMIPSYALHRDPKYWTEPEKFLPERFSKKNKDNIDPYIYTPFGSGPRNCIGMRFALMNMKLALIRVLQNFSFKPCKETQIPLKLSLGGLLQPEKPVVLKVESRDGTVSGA

In the case of `CC(C)CN(C[C@@H](O)[C@H](Cc1ccccc1)NC(=O)O[C@H]1CCOC1)S(=O)(=O)c1ccc(N)cc1` [amprenavir], the “effect on urinary 6β-hydroxycortisol to cortisol ratio” value (CYP3A4 [1]) is listed as “no significant inhibitory effect”.
In the case of `CC[C@H]1OC(=O)[C@H](C)[C@@H](O[C@H]2C[C@@](C)(OC)[C@@H](O)[C@H](C)O2)[C@H](C)[C@@H](O[C@@H]2O[C@H](C)C[C@H](N(C)C)[C@H]2O)[C@](C)(OC)C[C@@H](C)C(=O)[C@H](C)[C@@H](O)[C@]1(C)O` [clarithromycin], the “decrease in urinary 6β-hydroxycortisol to cortisol-ratio” value (CYP3A4 [1]) is listed as 15-65%.
With `C[C@]12CCC(=O)C=C1CC[C@@H]1[C@@H]2[C@@H](O)C[C@@]2(C)[C@H]1CC[C@]2(O)C(=O)CO` [cortisol] the “v, 6β-hydroxylation by CYP2B6” value (CYP2B6 [2]; human, 25 µM, pH 7.4) was 0.11 pmol/min/pmol, the “CYP3A4 mediated CLint relative to CYP2B6 mediated CLint” value (CYP2B6 [2]; human, pH 7.4) was 40 fold and the “apparent CYP2B6 mediated intrinsic clearance” value (CYP2B6 [2]; human, pH 7.4) was 0.0045 mL/min/nmol P450. For the same molecule, the “6β-hydroxylation detected with CYP2B6” value (CYP2B6 [2]) was “observed”, the “intrinsic clearance (CLint), 6β-hydroxylation by CYP3A4” value (CYP3A4 [3]) was 0.18 mL/min/nmol CYP3A4 and the CL renal ([4]; both, human, urine and plasma) was 0.283 mL/min.
For `C[C@]12CCC(=O)C=C1CC[C@@H]1[C@@H]2C(=O)C[C@@]2(C)[C@H]1CC[C@]2(O)C(=O)CO` [cortisone], the “6β-hydroxylation detected with CYP2B6” value (CYP2B6 [5]) was “not”.
For `C#C[C@]1(O)CC[C@H]2[C@@H]3CCC4=Cc5oncc5C[C@]4(C)[C@H]3CC[C@@]21C` [danazol], the “decrease in urinary 6β-hydroxycortisol to cortisol-ratio” value (CYP3A4 [1]) is given as 15-65%.
For `CCC(C)n1ncn(-c2ccc(N3CCN(c4ccc(OCC5COC(Cn6cncn6)(c6ccc(Cl)cc6Cl)O5)cc4)CC3)cc2)c1=O` (stereo not shown) [itraconazole], the “decrease in 4β-hydroxycholesterol concentrations” value (CYP3A4 [6]) is listed as 21-29%, the “decrease in total cholesterol” value (CYP3A4 [6]) is listed as 10% and the fraction unbound at 140 min (Fraction unbound) is listed as 0.046 ± 0.01. The “effect on the plasma concentrations of cortisol or cortisone” value [7] was “no effect”, the “predicted decrease in oral midazolam clearance” value (CYP3A4 [8]; 50 mg ITZ) was 30% and the “predicted decrease in hepatic midazolam clearance” value (CYP3A4 [8]; 50 mg ITZ, from circulating ITZ and metabolites and in vitro IC50) was 21%. For the same molecule, the “predicted decrease in oral midazolam clearance” value (CYP3A4 [8]; 200 mg ITZ) was 77%, the Emax at 15 min (CYP3A4 [9]) was 78 to 85% and the Emax at 15 min (CYP3A4 [10]) was 78 to 85%. The “decrease in MDZ CL/F” value (CYP3A4 [11]; 50 mg itraconazole) was 50%, the “predicted decrease in CYP3A4 mediated clearance” value (CYP3A4 [11]; 24-48 hours after 400 mg) was 50-70% and the “decrease in MDZ CL/F” value (CYP3A4 [11]; 200 and 400 mg itraconazole) was 80%. The “expected persistence of CYP3A4 inhibition” value (CYP3A4 [11]; after 400 mg, return to baseline at 72 hours) was 48 h, the “RKi (IC50,in vitro/IC50,in vivo), itraconazole-oral MDZ interaction” value (CYP3A4 [11]) was 14.5 and the “predicted decrease in CYP3A4 mediated clearance” value (CYP3A4 [11]; first 24 hours after 400 mg) was 70-90%. For the same molecule, the “effect on renal clearance of cortisol” value ([4]; escalating itraconazole doses) was “unchanged” and the “decrease in the CLf processes” value (CYP3A4 [12]) was “No significant decrease”.
For `Cc1ncc2n1-c1ccc(Cl)cc1C(c1ccccc1F)=NC2` [midazolam], the “in vivo fm attributed to CYP3A4, midazolam metabolism” value (CYP3A4 [11]; ref not given) is given as 84%.
